Measured values from ChEMBL document CHEMBL4219242, “Furoxans (Oxadiazole-4 N-oxides) with Attenuated Reactivity are Neuroprotective, Cross the Blood Brain Barrier, and Improve Passive Avoidance Memory” (J Med Chem, 2018).
Activity calls are given as the source filed them.

Legend:
[1] = system: PC-12; test: Neuroprotective activity against oxygen glucose deprivation-induced cell death in rat PC12 cells assessed as change in cell viability at 1 uM after 24 hrs by MTT assay relative to control; assay type: functional
Summary of the method: (§1)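 Undifferentiated PC12 cells (passage 12−14), 1 × 10^6 plated overnight in DMEM/F12 with 5% FBS and 5% horse serum. OGD: glucose-free HBSS under argon in an anaerobic chamber, 1.5 h at 37 °C. Reoxygenated in fresh growth medium with compound or DMSO vehicle for 24 h at 37 °C. Viability by MTT (0.5 mg/mL, 4 h), DMSO-solubilised, A540. % change vs vehicle control; mean ± SEM, n=3, triplicate experiments.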

[2] = system: PC-12; test: Neuroprotective activity against oxygen glucose deprivation-induced cell death in rat PC12 cells assessed as change in cell viability at 25 uM after 24 hrs by MTT assay relative to control; assay type: functional; summary of the method: as §1
[3] = system: PC-12; test: Neuroprotective activity against oxygen glucose deprivation-induced cell death in rat PC12 cells assessed as change in cell viability at 10 uM after 24 hrs by MTT assay relative to control; assay type: functional; summary of the method: as §1
[4] = system: Mus musculus; test: Effect on CREB phosphorylation in hippocampal tissue of scopolamine-induced C57BL/6 mouse memory deficit model at 20 mg/kg, ip treated for 2 hrs prior to test followed by scopolamine challenge 30 mins prior to test by Western blot analysis; assay type: organism-based; details: in vivo
Summary of the method: (§2)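 C57BL/6 mice (N = 8 per cohort, blinded) received the HCl salt at 20 mg/kg ip (saline/1% DMSO) or vehicle 2 h before sacrifice, and scopolamine at 1 mg/kg ip or saline 30 min before sacrifice. Hippocampal lysates were run on 10−20% Tris-glycine gels and transferred to PVDF. Blots were probed with pCREB Ser133, CREB, p-ERK1/2 Thr202/Tyr204 and ERK1/2 antibodies, normalised to GAPDH and expressed as phospho:total.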

[5] = Half life in C57BL/6 mouse plasma at 20 mg/kg, ip or po measured after 1 to 12 hrs by LC-MS/MS analysis; assay type: ADME, organism-based
Summary of the method: (§3)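 Male C57BL/6 mice (n = 4 per group) given the HCl salt at 20 mg/kg, either by oral gavage in sesame oil or ip in 0.9% NaCl with 1% DMSO. Sacrificed at 1, 2 or 12 h. Plasma (cardiac puncture, K2EDTA) and forebrain homogenate underwent solid-phase extraction with the d4 internal standard, then LC-MS/MS MRM quantitation against a spiked-brain calibration curve. Concentrations normalised to tissue weight; duplicate LC runs.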

[6] = system: PC-12; test: Neuroprotective activity against oxygen glucose deprivation-induced cell death in rat PC12 cells assessed as change in cell viability at 10 to 50 uM after 24 hrs cotreated with sGC inhibitor ODQ by MTT assay; assay type: functional, cell-based
Summary of the method: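 OGD-exposed PC12 cells (90 min glucose-free HBSS under argon, 37 °C) treated for 24 h with compound with or without the sGC inhibitor ODQ (10 μM). MTT viability read-out (0.5 mg/mL, 4 h, A540). Mean ± SEM (n = 3) of duplicate experiments; one-way ANOVA with Dunnett's test against vehicle.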

[7] = Half life in C57BL/6 mouse brain at 20 mg/kg, ip or po measured after 1 to 12 hrs by LC-MS/MS analysis; assay type: ADME, organism-based; summary of the method: as §3
[8] = Drug uptake in C57BL/6 mouse brain at 20 mg/kg, ip or po measured after 1 to 12 hrs by LC-MS/MS analysis; assay type: ADME, organism-based; details: in vivo; summary of the method: as §3
[9] = Stability of the compound in pH 7.4 PBS buffer at 250 uM after 2 to 12 hrs in presence of excess free thiols by HPLC-PDA analysis; assay type: physicochemical; details: pH 7.4, 250 µM
Summary of the method: (§4)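 Compound (250 μM) or N-ethylmaleimide control (250 μM) incubated with or without N-acetylcysteine (5 mM) in 50 mM PBS, pH 7.4, at 37 °C. Aliquots taken at 2 and 12 h were analysed by HPLC-PDA. Peak AUC at each analyte's λmax gave the remaining starting material.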

[10] = Ratio of drug uptake in C57BL/6 mouse brain to plasma at 20 mg/kg, po measured after 1 to 12 hrs by LC-MS/MS analysis; assay type: ADME, organism-based; details: read-out: BPR
Summary of the method: (§5)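 Brain:plasma ratio taken from forebrain and plasma levels in C57BL/6 mice dosed at 20 mg/kg (ip in saline/1% DMSO or po in sesame oil), sampled at 1, 2 or 12 h. Samples extracted by SPE with the d4 internal standard and measured by LC-MS/MS MRM. Mean ± SEM; routes compared by unpaired t test.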

[11] = system: Mus musculus; test: Effect on Erk phosphorylation in hippocampal tissue of scopolamine-induced C57BL/6 mouse memory deficit model at 20 mg/kg, ip treated for 2 hrs prior to test followed by scopolamine challenge 30 mins prior to test by Western blot analysis; assay type: organism-based; details: in vivo; summary of the method: as §2
[12] = system: Mus musculus; test: Effect on CREB phosphorylation in C57BL/6 mouse forebrain at 20 mg/kg, ip or po measured after 1 to 12 hrs by ELISA; assay type: organism-based; details: in vivo
[13] = Drug uptake in C57BL/6 mouse plasma at 20 mg/kg, ip or po measured after 1 to 12 hrs by LC-MS/MS analysis; assay type: ADME, organism-based; details: in vivo; summary of the method: as §3
[14] = Drug uptake in cytosol of rat PC12 cells at 25 after 24 hrs under oxygen glucose deprivation condition by LC-MS/MS analysis; assay type: ADME, subcellular, PC-12
Summary of the method: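 After OGD (as in the neuroprotection assay), 1×10^6 PC12 cells were exposed to analyte at 25 μM for 24 h; a non-OGD plate served as control. Medium and cytosolic fractions (HEPES/NP-40 lysis buffer, 15 min at 0 °C, centrifuged) were diluted in 2% formic acid, spiked with the deuterated/nondeuterated partner as internal standard, and analysed by UPLC-MS/MS (MRM). AUCs were normalised to the internal standard.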

[15] = system: PC-12; test: Cytotoxicity against rat PC12 cells assessed as reduction in cell viability at 50 uM after 24 hrs by MTT assay; assay type: cell-based; details: pc-12, 24 h
[16] = Ratio of drug uptake in C57BL/6 mouse brain to plasma at 20 mg/kg, ip measured after 1 to 12 hrs by LC-MS/MS analysis; assay type: ADME, organism-based; details: read-out: BPR; summary of the method: as §5
[17] = system: PC-12; test: Neuroprotective activity against oxygen glucose deprivation-induced cell death in rat PC12 cells assessed as reduction in cell viability at 50 uM after 24 hrs by MTT assay; assay type: functional, cell-based
[18] = system: PC-12; test: Neuroprotective activity against oxygen glucose deprivation-induced cell death in rat PC12 cells assessed as change in cell viability after 24 hrs by resorufin-dye based assay; assay type: functional; details: PC-12, 24 h
Summary of the method: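 PC12 cells (undifferentiated, passage 12−14) given OGD for 90 min (glucose-free HBSS, argon, 37 °C), then normoxic growth medium with compound at 0.1, 1, 5, 10, 25 or 50 μM for 24 h. PrestoBlue (10%, 30 min) fluorescence at 560/590 nm. Viability as percent change against vehicle-control mean; control plates without OGD were included.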

[19] = system: Mus musculus; test: Reversal of scopolamine-induced memory impairment in C57BL/6 mouse assessed as latency time to enter dark compartment at 20 mg/kg, ip administered 60 to 120 mins prior to training followed by scopolamine challenge 30 mins prior to training measured after 24 hrs (reference value: 63.5 +/- 30 sec); assay type: functional
Summary of the method: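 Male C57BL/6 mice, habituated to confirm photophobia, were given the HCl salt (0.1–20 mg/kg ip in 0.9% NaCl/1% DMSO) 60 or 120 min before training, and scopolamine 1 mg/kg ip 30 min before training. Double-trial step-through training used a 0.5 mA, 3 s shock. Latency to enter the dark side was measured 24 h later (cut-off 300 s). n = 8–9; ANOVA with Dunnett's test.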

[20] = Thiol reactivity of the compound in pH 7.4 PBS buffer at 250 uM after 2 to 12 hrs by HPLC-PDA analysis; assay type: physicochemical; details: pH 7.4, 250 µM; summary of the method: as §4

SMILES	Activity [1] [%]	Activity [2] [%]	Activity [3] [%]	further results
CC1CCN(Cc2c(-c3ccccc3)no[n+]2[O-])CC1	9	16	19	
CC1CCN(Cc2no[n+]([O-])c2-c2ccc(F)cc2)CC1	-3	41	46	Activity [4]: Non-Toxic; half-life [5]: 1.83 h; Activity [6]: inactive; half-life [7]: 0.833 h; Drug uptake [8]: Active; Stability [9]: Stable; Kp [10]: 1.49; Activity [11]: Non-Toxic; Activity [12]: Non-Toxic; Drug uptake [13]: Active; Drug uptake [14]: Active; Activity [15]: Non-Toxic; Kp [16]: 0.68; Activity [17]: inactive; EC50 [18]: 1900 nM; Time [19]: 237 s
Cc1ccc(-c2no[n+]([O-])c2CN2CCC(C)CC2)cc1	7	10	12	
CCN1C(=O)C=CC1=O [N-ETHYLMALEIMIDE]				Drug metabolism [20]: Metabolite_Detected
CC1CCN(Cc2no[n+]([O-])c2-c2ccc(Br)cc2)CC1	25	96	77	
CC1CCN(Cc2c(-c3ccc(F)cc3)no[n+]2[O-])CC1	11	5	11	
Cc1ccc(-c2c(CN3CCC(C)CC3)no[n+]2[O-])cc1	22	8	13	
CC1CCN(Cc2c(-c3ccc(OC(F)F)cc3)no[n+]2[O-])CC1	54	108	86	
[2H]C1([2H])CC(C)CC([2H])([2H])N1Cc1c(-c2ccc(F)cc2)no[n+]1[O-]	11	-1	6	
CC1CCN(Cc2no[n+]([O-])c2-c2ccccc2)CC1	-21	-11	6	
CC1CCN(Cc2no[n+]([O-])c2-c2ccc(C(F)(F)F)cc2)CC1	2	-22	-16	
COc1ccc(-c2c(CN3CCC(C)CC3)no[n+]2[O-])cc1	11	5	12	
COc1ccc(-c2no[n+]([O-])c2CN2CCC(C)CC2)cc1	14	-1	10	
CC1CCN(Cc2no[n+]([O-])c2-c2ccc(Cl)cc2)CC1	-10	4	19	
CC1CCN(Cc2c(-c3ccc(Br)cc3)no[n+]2[O-])CC1	-7	19	-2	
CC1CCN(Cc2no[n+]([O-])c2-c2ccc(OC(F)F)cc2)CC1	67	53	61	
CC1CCN(Cc2c(-c3ccc(C(F)(F)F)cc3)no[n+]2[O-])CC1	-9	0	10	
CC1CCN(Cc2c(-c3ccc(Cl)cc3)no[n+]2[O-])CC1	35	25	7	
[2H]C1([2H])CC(C)CC([2H])([2H])N1Cc1no[n+]([O-])c1-c1ccc(F)cc1	8	7	20	Drug uptake [14]: Active
